Series [1] concerns the target Translocator protein (Homo sapiens, UniProt P30536). Put plainly: Inhibition of TSPO (unknown origin). The procedure, abridged: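 Membranes from male Sprague-Dawley rat cerebral cortex were homogenised and washed in Tris-HCl (30 mM, pH 7.4), then washed in Tris-citrate (50 mM, pH 7.1). Bound and free ligand were separated by filtration through GF/C filters and counted by scintillation. Percent displacement gave the IC50, and Ki was calculated as IC50/(1+[L]/Kd).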

Series [2] can be described thus: Cytotoxicity against mouse HT22 cells assessed as cell viability at 5 uM after 24 hrs by MTT assay relative to control. Type of series: toxicity, HT-22. To be noted: read-out: Activity. Put shortly:
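MTT was added for 2 h, then solubilising solution (10% Triton X-100 in isopropanol with 0.1 M HCl) for 2 h more. Absorbance read at 560 nm; % inhibition normalised to vehicle, and viability taken from compound-only wells.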

Series [3] has as its target T1, CYP1A2 (Homo sapiens, UniProt P05177).
T1 sequence (P05177 whole entry): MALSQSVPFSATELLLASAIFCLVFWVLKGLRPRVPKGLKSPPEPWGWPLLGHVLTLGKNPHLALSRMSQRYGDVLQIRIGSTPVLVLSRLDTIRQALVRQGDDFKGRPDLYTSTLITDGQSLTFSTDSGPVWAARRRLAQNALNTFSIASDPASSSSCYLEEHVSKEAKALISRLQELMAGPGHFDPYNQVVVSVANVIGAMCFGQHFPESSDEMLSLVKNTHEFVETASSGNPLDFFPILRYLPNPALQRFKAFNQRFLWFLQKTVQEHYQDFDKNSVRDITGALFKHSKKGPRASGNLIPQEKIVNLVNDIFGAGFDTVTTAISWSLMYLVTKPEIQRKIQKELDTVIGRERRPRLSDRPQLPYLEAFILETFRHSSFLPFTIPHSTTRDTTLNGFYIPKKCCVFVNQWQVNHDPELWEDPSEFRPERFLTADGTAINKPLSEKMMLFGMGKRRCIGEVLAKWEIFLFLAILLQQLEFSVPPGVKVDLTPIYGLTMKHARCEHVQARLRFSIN
Put plainly: Inhibition of recombinant human CYP1A2 expressed in baculosomes coexpressing rabbit NADPH-P450 reudctase assessed as residual activity at 10 uM preincubated for 5 mins followed by substrate and NADP+ addition measured after 20 mins by fluorescence assay relative to control. Type of series: ADME. Conditions: read-out: Activity. Put shortly:
(§1)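 Vivid CYP450 kit: recombinant human CYP isozyme in Baculosomes with rabbit NADPH-P450 reductase, plus regeneration system (3.3 mM glucose-6-phosphate, 0.3 U/mL G6PDH in 100 mM potassium phosphate, pH 8.0). Mixture preincubated with sample for 5 min at 37 °C. Vivid substrate and 0.1 mM NADP+ were then added, and remaining activity read by fluorescence after 20 min.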

In series [4] the target is Translocator protein (Mus musculus) (UniProt P50637). Put plainly: Inhibition of TSPO in mouse HT22 cells assessed as inhibition of amyloid beta (1 to 42)-induced ROS generation at 5 uM after 6 hrs by DCFDA staining based fluorescence assay relative to control. Type of series: cell-based. To be noted: HT-22.
Sequence of Translocator protein (Mus musculus) (P50637 whole entry, looked up): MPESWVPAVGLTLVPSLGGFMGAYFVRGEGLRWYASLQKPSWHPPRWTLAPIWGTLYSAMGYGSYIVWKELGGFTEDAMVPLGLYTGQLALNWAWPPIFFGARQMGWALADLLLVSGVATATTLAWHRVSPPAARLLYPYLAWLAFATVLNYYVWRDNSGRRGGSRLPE
For series [5] the target is unchanged. Put plainly: Inhibition of TSPO in mouse HT22 cells assessed as protection against amyloid beta (1 to 42)-induced mitochondrial membrane potential loss by measuring recovery of mitochondrial membrane potential at 5 uM preincubated for 10 mins followed by amyloid beta (1 to 42) addition measured every 1 hr for 3 hrs by JC1 staining based fluorescence assay relative to control. To be noted: HT-22. Set-up: scale not given: the % may be the effect or the level left. Type of series: cell-based. The procedure, abridged: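 HT22 cells at 30,000 per well were loaded with 7.5 µM JC-1 in phenol red-free Opti-MEM for 1 h 15 min at 37 °C, then washed. Cells were treated with compound (5 µM) and Aβ1-42 (5 µM); vehicle wells received DMSO. Green (485/535) and red (560/595) fluorescence were read hourly for 3 h. Recovery was normalised between Aβ-damaged (0%) and normal (100%) ratio.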

The target of series [6] is CYP2C9 (Homo sapiens, UniProt P11712). The experiment in a line: Inhibition of recombinant human CYP2C9 expressed in baculosomes coexpressing rabbit NADPH-P450 reudctase assessed as residual activity at 10 uM preincubated for 5 mins followed by substrate and NADP+ addition measured after 20 mins by fluorescence assay relative to control. The class given is ADME. To be noted: read-out: Activity. Put shortly:
as §1

Series [7] addresses Translocator protein (Mus musculus) (UniProt P50637). The experiment in a line: Inhibition of TSPO in mouse HT22 cells assessed as protection against amyloid beta (1 to 42)-induced mitochondrial membrane potential loss by measuring recovery of ATP production at 5 uM preincubated for 10 mins followed by amyloid beta (1 to 42) addition measured after 7 hrs by luciferase reporter gene assay relative to control. Type of series: cell-based. Set-up: scale not given: the % may be the effect or the level left. To be noted: HT-22. The procedure, abridged:
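HT22 cells at 7000 per well were given compound (5 µM) for 10 min at 37 °C, then Aβ1-42 (5 µM) or DMSO vehicle, and incubated 7 h. Cells were washed, lysed in 1% Triton X-100, and protein-equalised by BCA. ATP was measured by luciferin/luciferase luminescence and normalised to vehicle.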
Background: A reporter such as luciferase makes a cellular process visible.

Series [8] has as its target CYP2D6 (Homo sapiens, UniProt P10635). Put plainly: Inhibition of recombinant human CYP2D6 expressed in baculosomes coexpressing rabbit NADPH-P450 reudctase assessed as residual activity at 10 uM preincubated for 5 mins followed by substrate and NADP+ addition measured after 20 mins by fluorescence assay relative to control. Type of series: ADME. Conditions: read-out: Activity. The procedure, abridged: as §1

The target in series [9] is Translocator protein (Mus musculus) (UniProt P50637). The experiment in a line: Inhibition of TSPO in mouse HT22 cells assessed as inhibition of amyloid beta (1 to 42)-induced toxicity at 5 uM after 24 hrs by MTT assay relative to control. Type of series: cell-based. To be noted: HT-22. The procedure, abridged:
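HT22 cells at 5000 per well were treated with compound (5 µM), with or without Aβ1-42 (5 µM), for 24 h at 37 °C. MTT was added for 2 h, then solubilising solution (10% Triton X-100 in isopropanol with 0.1 M HCl) for 2 h more. Absorbance read at 560 nm; % inhibition normalised to vehicle, and viability taken from compound-only wells.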
(In general: Tetrazolium assays rely on reduction of a dye to a coloured formazan, in cell work by metabolically active cells.)

Series [10] addresses Voltage-gated inwardly rectifying potassium channel KCNH2 (Homo sapiens, UniProt Q12809). Put plainly: Inhibition of human ERG expressed in CHOK1 cells by automated patch clamp method. The class given is cell-based, CHO-K1.
In series [11] the target is CYP2C19 (Homo sapiens, UniProt P33261). Put plainly: Inhibition of recombinant human CYP2C19 expressed in baculosomes coexpressing rabbit NADPH-P450 reudctase assessed as residual activity at 10 uM preincubated for 5 mins followed by substrate and NADP+ addition measured after 20 mins by fluorescence assay relative to control. The class given is ADME. To be noted: read-out: Activity. The procedure, abridged:
as §1

Series [12] deals with CYP3A4 (Homo sapiens, UniProt P08684). The experiment in a line: Inhibition of recombinant human CYP3A4 expressed in baculosomes coexpressing rabbit NADPH-P450 reudctase assessed as residual activity at 10 uM preincubated for 5 mins followed by substrate and NADP+ addition measured after 20 mins by fluorescence assay relative to control. Type of series: ADME. Conditions: read-out: Activity. The procedure, abridged: as §1
Sequence of CYP3A4 (P08684 whole entry): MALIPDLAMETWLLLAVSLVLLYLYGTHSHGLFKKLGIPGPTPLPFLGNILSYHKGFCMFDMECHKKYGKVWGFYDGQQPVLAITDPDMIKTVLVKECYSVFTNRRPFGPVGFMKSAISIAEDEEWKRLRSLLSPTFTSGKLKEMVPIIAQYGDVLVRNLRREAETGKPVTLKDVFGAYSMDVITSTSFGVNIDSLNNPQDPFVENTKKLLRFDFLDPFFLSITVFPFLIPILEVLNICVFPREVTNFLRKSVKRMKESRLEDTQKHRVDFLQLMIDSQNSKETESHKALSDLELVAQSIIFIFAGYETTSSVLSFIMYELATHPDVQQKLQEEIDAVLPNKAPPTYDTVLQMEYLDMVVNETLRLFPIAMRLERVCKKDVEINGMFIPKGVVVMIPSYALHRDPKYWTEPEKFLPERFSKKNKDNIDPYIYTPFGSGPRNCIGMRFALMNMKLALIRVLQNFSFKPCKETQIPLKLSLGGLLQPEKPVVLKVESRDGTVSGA

Series [13] deals with Mus musculus. The experiment in a line: Cognition enhancing effect in ICR mouse model of acute Alzheimer's disease assessed as reversal of amyloid beta (1 to 42)-induced cognitive deficit by measuring spatial working memory at 30 mg/kg, ip daily for 6 days measured on day 7 by Y maze spontaneous alteration test relative to control. The class given is functional. The procedure, abridged:
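Male ICR mice (6 weeks, 30–33 g) received Aβ1-42 500 pmol ICV in 10% DMSO/PBS. Compound in 20% cyclodextrin was given at 30 mg/kg daily for 6 days (n = 7 per group). One day later, each mouse explored a three-arm Y-maze for 8 min, and the sequence of arm entries was used to calculate % spontaneous alternation.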

pIC50, pKi: −log10 of the molar value.

Sequence of Translocator protein (P30536 whole entry): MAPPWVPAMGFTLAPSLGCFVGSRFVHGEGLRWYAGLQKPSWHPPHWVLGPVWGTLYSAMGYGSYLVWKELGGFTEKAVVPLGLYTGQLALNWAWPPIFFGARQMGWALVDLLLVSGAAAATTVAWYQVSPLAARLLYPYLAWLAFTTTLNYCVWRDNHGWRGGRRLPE
Sequence of CYP2C9 (P11712 whole entry): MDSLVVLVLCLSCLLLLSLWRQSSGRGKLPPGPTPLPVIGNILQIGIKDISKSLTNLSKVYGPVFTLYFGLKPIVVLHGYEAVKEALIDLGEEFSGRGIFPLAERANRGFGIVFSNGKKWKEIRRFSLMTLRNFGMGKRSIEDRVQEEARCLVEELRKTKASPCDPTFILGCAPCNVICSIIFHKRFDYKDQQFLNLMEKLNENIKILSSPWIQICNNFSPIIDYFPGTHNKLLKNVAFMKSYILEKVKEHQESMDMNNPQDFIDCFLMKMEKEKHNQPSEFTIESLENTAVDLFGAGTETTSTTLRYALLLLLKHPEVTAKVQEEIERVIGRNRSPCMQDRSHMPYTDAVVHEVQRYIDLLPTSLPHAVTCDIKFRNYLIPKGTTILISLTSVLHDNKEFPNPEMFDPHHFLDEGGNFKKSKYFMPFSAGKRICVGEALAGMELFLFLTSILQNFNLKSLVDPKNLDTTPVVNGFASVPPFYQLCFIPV
Sequence of CYP2D6 (P10635 whole entry): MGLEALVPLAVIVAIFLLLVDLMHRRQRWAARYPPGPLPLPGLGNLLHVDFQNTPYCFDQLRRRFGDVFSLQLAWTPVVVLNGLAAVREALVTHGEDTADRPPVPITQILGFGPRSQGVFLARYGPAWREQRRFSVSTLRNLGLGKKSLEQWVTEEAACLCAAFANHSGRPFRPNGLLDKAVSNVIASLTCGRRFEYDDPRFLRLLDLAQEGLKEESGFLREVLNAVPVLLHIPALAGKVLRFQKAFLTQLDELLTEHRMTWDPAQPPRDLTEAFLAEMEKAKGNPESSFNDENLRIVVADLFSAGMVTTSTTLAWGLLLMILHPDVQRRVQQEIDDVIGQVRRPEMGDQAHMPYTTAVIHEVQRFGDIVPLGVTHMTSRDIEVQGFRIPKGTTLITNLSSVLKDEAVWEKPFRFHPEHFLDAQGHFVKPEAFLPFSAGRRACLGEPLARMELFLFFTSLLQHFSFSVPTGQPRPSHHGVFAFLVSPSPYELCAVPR
Sequence of CYP2C19 (P33261 whole entry): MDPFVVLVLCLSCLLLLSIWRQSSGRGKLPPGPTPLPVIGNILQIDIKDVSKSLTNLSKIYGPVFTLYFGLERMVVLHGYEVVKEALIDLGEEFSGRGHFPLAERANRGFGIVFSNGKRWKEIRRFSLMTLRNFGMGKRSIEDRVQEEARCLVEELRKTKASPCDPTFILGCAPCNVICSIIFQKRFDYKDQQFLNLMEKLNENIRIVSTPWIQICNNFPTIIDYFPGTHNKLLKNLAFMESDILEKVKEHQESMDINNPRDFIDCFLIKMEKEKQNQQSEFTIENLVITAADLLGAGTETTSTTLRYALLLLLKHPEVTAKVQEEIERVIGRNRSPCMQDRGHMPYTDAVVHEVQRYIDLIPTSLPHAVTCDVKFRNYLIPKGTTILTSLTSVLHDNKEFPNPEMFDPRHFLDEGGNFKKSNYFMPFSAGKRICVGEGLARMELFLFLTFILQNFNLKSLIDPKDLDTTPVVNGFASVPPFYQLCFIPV
Sequence of Voltage-gated inwardly rectifying potassium channel KCNH2 (Q12809 whole entry): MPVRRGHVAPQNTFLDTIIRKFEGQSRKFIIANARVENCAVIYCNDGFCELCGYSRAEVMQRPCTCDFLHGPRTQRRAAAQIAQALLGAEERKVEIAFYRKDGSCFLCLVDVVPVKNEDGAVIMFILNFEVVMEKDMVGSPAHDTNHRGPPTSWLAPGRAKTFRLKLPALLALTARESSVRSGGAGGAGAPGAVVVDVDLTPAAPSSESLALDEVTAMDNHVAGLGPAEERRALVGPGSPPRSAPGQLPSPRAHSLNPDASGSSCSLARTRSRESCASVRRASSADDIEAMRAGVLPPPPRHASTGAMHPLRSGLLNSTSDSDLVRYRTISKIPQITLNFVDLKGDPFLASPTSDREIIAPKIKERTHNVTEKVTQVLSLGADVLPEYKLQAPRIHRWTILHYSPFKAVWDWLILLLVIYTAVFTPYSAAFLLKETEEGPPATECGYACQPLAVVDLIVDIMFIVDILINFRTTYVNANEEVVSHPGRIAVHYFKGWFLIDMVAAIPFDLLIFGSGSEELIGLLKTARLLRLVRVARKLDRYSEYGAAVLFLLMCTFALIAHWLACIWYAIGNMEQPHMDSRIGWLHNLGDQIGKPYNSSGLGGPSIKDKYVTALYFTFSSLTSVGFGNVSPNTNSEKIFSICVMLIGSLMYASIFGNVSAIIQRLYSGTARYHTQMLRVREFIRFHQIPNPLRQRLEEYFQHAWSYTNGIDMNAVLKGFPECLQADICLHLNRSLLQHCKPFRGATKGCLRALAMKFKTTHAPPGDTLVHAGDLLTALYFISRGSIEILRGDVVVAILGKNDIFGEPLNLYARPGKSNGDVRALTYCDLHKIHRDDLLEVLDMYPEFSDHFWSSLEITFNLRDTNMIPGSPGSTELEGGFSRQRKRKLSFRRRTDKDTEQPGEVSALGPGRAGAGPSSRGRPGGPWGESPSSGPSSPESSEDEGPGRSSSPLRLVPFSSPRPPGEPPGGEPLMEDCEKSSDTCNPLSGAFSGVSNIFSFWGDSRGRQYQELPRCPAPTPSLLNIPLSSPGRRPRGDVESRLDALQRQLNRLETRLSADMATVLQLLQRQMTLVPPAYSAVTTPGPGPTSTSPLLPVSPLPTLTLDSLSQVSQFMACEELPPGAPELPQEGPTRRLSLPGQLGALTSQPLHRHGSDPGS

Take `COc1ccc(OC)c(CN(C(C)=O)c2ccc(F)cc2Oc2ccccc2)c1`: the negative logarithm of the IC50 (pIC50) (in general, −log10 of the IC50, conventionally taken in molar units) in [1] was 8.80.
As to `COc1ccc(OC)c(Cc2nc3ccccc3n2CC(=O)Nc2cc(C(C)(C)C)cc(C(C)(C)C)c2)c1`, the viability at 24 h, 5 µM in [2] lay in the range of 99 to 112%. Further, the activity at 20 min, 10 µM was found to be 92.5% in [3]; 36.1% in [6]; 56.3% in series [8]; 43.9% in series [11]; 43.3% in [12]. Moreover, the inhibition (as a rule, the relative decrease from the control value, in per cent) in series [4] amounted to 10%; in series [9], 36%. In addition, the Activity in series [5] worked out at 54%; in series [7] it was 46%. In addition, the pIC50 in series [10] is 7.70.
With `CCCCN(CCCC)C(=O)Cc1c(-c2ccc(Cl)cc2)nc2c(Cl)cc(Cl)cn12`, the pKi – broadly, the Ki on a negative log10 scale, so that one unit is a factor of ten – in series [1] is 8.57.
Take `CCN1CCCC1CNC(=O)c1ccc(Cn2c(Cc3c(Cl)cccc3Cl)nc3ccccc32)cc1` (stereo not drawn): in [2], the viability at 24 h, 5 µM fell in the range of 62 to 122%. Also, the activity at 20 min, 10 µM turned out to be 63% in [3]; 50.6% in [6]; 82.4% in series [8]; 31.4% in series [11]; 130% in series [12]. Also, the values for the inhibition in series [4] and in series [9] were 24% and 6%, respectively. For the same compound, the Activity in series [5] came out at 90%; in series [7], 51%. Moreover, the pIC50 in [10] was 5.80.
In series [1], `CCCCCCN(CCCCCC)C(=O)Cc1c(-c2ccc(F)cc2)[nH]c2ccccc12` gave a pKi of 8.49.
For `CN(C)CCCNC(=O)c1ccc(Cn2c(Cc3c(Cl)cccc3Cl)nc3ccccc32)cc1`, the viability at 24 h, 5 µM in series [2] was 93 to 111%. Moreover, the values for the Activity in series [13], in [5] and in series [7] were 62%, 82% and 85%, respectively. Further, the activity at 20 min, 10 µM was found to be 66.1% in series [3]; 53.9% in series [6]; 120% in series [8]; 72.9% in series [11]; 206% in [12]. Moreover, the figures for the inhibition in [4] and in series [9] were 9% and 7%, respectively.
In the case of `NC(=O)CN1CCCC1=O`, the viability at 24 h, 5 µM in series [2] was 88 to 132%. The Activity in [13] turned out to be 32%; in series [5], 60%; in series [7] it was 127%. Further, the inhibition in series [4] stood at 129%; in series [9], 29%.
As for `O=C(NCCCN1CCCCC1)c1ccc(Cn2c(Cc3c(Cl)cccc3Cl)nc3ccccc32)cc1`, the viability at 24 h, 5 µM in series [2] lay in the range of 86 to 118%. The activity at 20 min, 10 µM in [3] is 68.4%; in [6] it was 61.1%; in series [8] it was 25.5%; in series [11] it was 67.3%; in [12] it was 176%. The inhibition was found to be 27% in series [4] and 3% in series [9]. Further, the Activity was found to be 90% in series [5] and 64% in [7].
In the case of `Cc1ccc(C(C)C)cc1NC(=O)Cn1c(-c2cc(Cl)ccc2Cl)nc2ccc(Cl)cc21`, the viability at 24 h, 5 µM in series [2] was in the range of 86 to 106%. The activity at 20 min, 10 µM in series [3] stood at 56.3%; in series [6], 29.6%; in series [8], 82.2%; in [11] it was 11.9%; in series [12], 15.4%. Besides, the inhibition is 107% in series [4] and 0% in series [9]. The figures for the Activity in series [5] and in [7] were 87% and 69%, respectively.
The compound `CC(=O)N(Cc1ccccc1OC(C)C)c1ccc(Cl)cc1Oc1ccccc1` gave a pIC50 in series [1] of 9.04.

Values taken from ChEMBL document CHEMBL3877298, “Discovery of benzimidazole derivatives as modulators of mitochondrial function: A potential treatment for Alzheimer's disease” (Eur J Med Chem, 2017).
